mABHD4 FP: ABHD4 inhibitors, primary screen, biochemical, fluorescence polarization, mouse. (Lyso)-N-acylphosphatidylethanolamine lipase (Mus musculus), Q8VD66. purified mABHD4, FP-Rh probe fluorescence polarization. inhibition, % at 8.92 µM. 370,000 compounds, 0.54% hits;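 active = inhibition exceeding the mean over every tested compound plus 3 SD, cut at about 30% in these data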;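 also: 0% = plate median of compound wells and 100% = S159A mutant with DMSO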
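Test system: mouse ABHD4 enzyme, wild type. Reagent: FP-Rh fluorescent activity-based probe, added after compound pre-incubation. Timing: pre-incubation 45 min, probe exposure 60 min, at 25 °C. Technique: FP readout, ex 525 nm / em 598 nm. Benchmarks: high control S159A mutant with DMSO, low control median of compound wells.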
HTRA1 inh: HTRA1 serine protease inhibitors, primary screen, biochemical, fluorescence polarization, HTS. recombinant HTRA1, FP-rhodamine activity-based probe. inhibition, % at 5.96 µM. Q92743. 340,000 compounds, 0.5% hits; in the data active = inhibition above about 36%;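 also: 0% = enzyme with DMSO and 100% = wells lacking enzyme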
Target sequence (Q92743 whole entry, looked up): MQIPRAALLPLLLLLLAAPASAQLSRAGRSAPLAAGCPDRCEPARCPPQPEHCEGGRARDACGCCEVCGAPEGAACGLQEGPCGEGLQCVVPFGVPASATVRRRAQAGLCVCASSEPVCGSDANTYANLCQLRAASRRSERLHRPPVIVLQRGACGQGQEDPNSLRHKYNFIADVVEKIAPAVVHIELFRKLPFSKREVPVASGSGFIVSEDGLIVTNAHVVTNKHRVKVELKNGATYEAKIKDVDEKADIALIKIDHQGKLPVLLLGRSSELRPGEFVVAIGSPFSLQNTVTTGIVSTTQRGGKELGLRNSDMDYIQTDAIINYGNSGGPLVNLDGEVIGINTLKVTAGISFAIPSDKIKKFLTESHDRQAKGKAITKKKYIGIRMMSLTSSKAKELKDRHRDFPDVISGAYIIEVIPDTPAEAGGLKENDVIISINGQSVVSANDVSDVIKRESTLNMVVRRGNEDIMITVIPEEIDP
SIAE primary: human SIAE inhibitors, primary screen, biochemical, fluorescence polarization, FP-Rh probe, 1536-well HTS. SIAE FP-Rh probe binding. 370,000 compounds, 0.69% hits. inhibition, % at 9.66 µM. AID 1053197, 2014. Sialate O-acetylesterase (Homo sapiens), Q9HAT2;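 active = inhibition above a cutoff: mean of compounds within the control limits plus 3 SD of those, cut at about 17% in these data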;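 also: 0% = plate median of compound wells and 100% = probe without SIAE protein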
TCR CD3 inh: inhibitors of human TCR-CD3 interaction, primary screen, biochemical, fluorescence, TAMRA-labeled TCR probe. T-cell receptor (TCR). inhibition, % at 9.4 µM. 360,000 compounds, 0.37% hits; in the data active = inhibition above about 19%;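 also: recombinant mutant TCR 2C K166C tagged with TAMRA read by polarization; 0% = receptor in buffer alone and 100% = receptor with positive control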
PRMT1 FP inh: PRMT1 methyltransferase inhibitors, primary screen, biochemical, fluorescence polarization; Protein arginine N-methyltransferase 1 (Homo sapiens), Q99873; recombinant PRMT1, activity-based probe fluorescence polarization; inhibition, % at 2.79 µM; 370,000 compounds, 1.3% hits; AID 652257, 2013;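 active = inhibition above about 21% made by adding two undisclosed values, limit read from the data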
* marks the source's active call; other numbers are inactive results; . = not tested or not shown. Only some compounds are listed: those with a hit (about 2.5% of all), similar ones and a draw of the others.

SMILES	mABHD4 FP	HTRA1 inh	SIAE primary	TCR CD3 inh	PRMT1 FP inh
CCOC(=O)c1nn(-c2ccccc2C)c(=O)c2c(N)scc12	0	-1	1	-9	25*
Cc1cc(C)c(C2=NOC3c4ccccc4OCC23)c(C)c1 (stereo not given)	1	.	-6	7	-2
N#CC1(C#N)CC(C=O)=C(N)C1(C#N)CC(=O)c1ccc(F)cc1 (stereo not given)	15	-6	-4	-16	24*
Cc1[nH][nH]c(=O)c1C(c1ccc(-c2ccc(F)cc2)o1)c1c(C)[nH][nH]c1=O	5	1	4	-4	22*
CCCCCCCCCCOC(=O)Cn1c(COc2ccc(OC)cc2)[n+](C)c2ccccc21	.	18	.	.	.
COc1ccc(N2CSC3=C(C#N)C(c4ccc(OC)c(OC)c4)CC(=O)N3C2)c(OC)c1 (stereo not given)	17	6	5	-5	47*
Cc1ccc(NC(=O)C2(C)CCCN(C(C)C)C2)cc1C (stereo not given)	1	.	6	6	0
CCOc1ccccc1NC(=O)NNC(=O)CCn1nc(C)c([N+](=O)[O-])c1C	10	.	1	.	0
COc1ccc(N2CCN(CCNS(=O)(=O)c3cccs3)CC2)cc1	7	.	3	.	6
CCOc1cc(NC(=S)Nc2cccc(C)c2)c(OCC)cc1NC(=O)CC(C)C	15	1	9	-6	24*
CC(C)(C)NC(=O)C[C@H]1C[C@H](C(=O)N2CCCCC2)[C@@]2(CCc3ccccc3)c3[nH]c4cc(-c5ccco5)ccc4c3CCN2C1=O	2	-6	-13	-11	24*
CC(=O)NCCc1nc2cc(NC(=O)COc3cccc(C)c3)ccc2n1C	7	2	1	7	2
O=C1C(Cl)=C(N2CCC(C(=O)O)CC2)C(=O)c2ccccc21	.	7	.	.	.
COc1ccc(C(c2c(O)ccc3ccccc23)N2CCOCC2)c(OC)c1 (stereo not given)	-30	-76	-14	6	67*
O=C(CCc1c[nH]c2ccccc12)N1CCN(c2ccc(O)cc2)CC1	14	5	5	1	22*
Cc1ccc(S(=O)(=O)Nc2nc3ccc(S(C)(=O)=O)cc3s2)cc1	1	0	-5	1	6
CCOC(=O)c1c(NC(=S)NC)sc2c1CC(C)(C)SC2	1	1	-1	3	24*
Cc1ccc(F)cc1C(=O)N1CCCCC1c1cc(C(=O)NC(C)C)no1 (stereo not given)	5	.	9	2	-2
Cn1c(=S)c2[nH]c(SCCN)nc2n(C)c1=O	39*	3	5	-6	9
O=C1CCN2C=Nc3cccc4ccc1c2c34	13	5	4	1	124*
O=c1c2ccccc2oc2c1oc1ccccc12	5	-6	-7	1	-8
O=C(COC(=O)C1CCC1)NCc1ccc(F)cc1	6	1	-5	7	-1
COC(=O)C1=C(C)NC(C)=C(C(=O)OC)C1c1cn(-c2ccccc2)nc1-c1ccco1	-25	-28	-9	-2	31*
CC1=C2C3OC(=O)C(C)C3CCC2(C)C=C(Cl)C1=O (stereo not given)	-1	3	-5	-7	-1
COc1ccc(C2=NN(c3nc(-c4ccccc4)c(CC(=O)O)s3)C(c3ccco3)C2)cc1 (stereo not given)	-8	-32	-25	-4	22*
SMILES	mABHD4 FP	HTRA1 inh	SIAE primary	TCR CD3 inh	PRMT1 FP inh
CCN1C(=O)/C(=C2\SC(=S)N(NC(=O)c3cccnc3)C2=O)c2ccccc21	9	1	3	-3	21*
O=C1c2ccc3c4c(ccc(c24)C(=O)N1c1ccc2ccccc2c1)CC3	-5	2	-9	4	-3
CN1CCN(C(=O)c2cc3sccc3n2CC(=O)c2ccccc2)CC1	10	1	1	0	2
Cn1ncc2c(c(SCc3ccc(Cl)cc3Cl)nn2C)c1=O	-7	10	-5	-1	22*
NC(=S)NN=CCn1cc([N+](=O)[O-])c(=O)[nH]c1=O	5	4	4	2	24*
CC(=O)Nc1ccc(NC(=O)CSc2nc3nc(-c4cccs4)cc(C(F)(F)F)c3c(=O)[nH]2)cc1	-3	-12	-3	3	4
Cc1ccc(C(C[N+](=O)[O-])Sc2ccc(N)cc2)cc1 (stereo not given)	2	-10	3	-9	67*
CCOC(=O)C1=C(COC(=O)c2ncc(Cl)c(Cl)c2Cl)NC(=O)NC1C (stereo not given)	0	3	-7	-9	0
C/C=C/C=C/C(=O)N1CC2(CC(c3cccc(NC(=O)CCCCC)c3)=NO2)C[C@H]1C(N)=O (stereo not given in full)	-6	-4	-6	4	21*
CCCCN(C)CCn1c(=S)[nH]c2ccc(N3CCOCC3)cc2c1=O	-4	4	-5	-7	24*
CN(c1ncc(C(F)(F)F)cc1Cl)N1C(=O)c2cccc(N)c2C1=O	-9	-28	3	7	9
COC(=O)Cc1cc(=O)n(-c2nc3ccccc3[nH]2)[nH]1	17	36	17	22*	3
O=C(O)CCc1nn2c3ccccc3nc2n(Cc2ccccc2)c1=O	3	4	-2	-3	-1
CCC(=O)OCOc1ccc(/C=C2/CCC(CN(C)C)C2=O)cc1 (stereo not given)	-7	-15	-15	6	37*
CC(C)c1ccc[n+](-c2nc([O-])sc2C=O)c1	-2	.	-4	-4	3
Cc1c(Cl)cccc1-n1c(SCC(=O)N2CCC(C(=O)O)CC2)nc2ccccc2c1=O	9	12	1	1	-2
Cc1ccc(OCCNC(=O)[C@H]2O[C@@H](n3cnc4c(N)ncnc43)[C@H](O)[C@@H]2O)cc1C	8	.	11	3	2
CCN(CC)C(=O)CSc1nc2ccccc2c(=O)n1-c1cccc(OC)c1	-12	-4	2	4	3
CC[C@@H](CCCCCC#N)CCC(=O)N(c1ccccc1)c1ccccc1	-14	.	9	.	-2
COC(=O)[C@]12C[C@H](CC(=O)N3CCOCC3)C(=O)N(CCc3ccc(OC)c(OC)c3)C1=C[C@H](C(C)C)O[C@@H]2C1CC1	2	.	3	.	-6
Cc1ccc(C(=O)c2coc3cc([N+](=O)[O-])c(O)c([N+](=O)[O-])c23)cc1	17	19	14	0	26*
Cn1cnc([N+](=O)[O-])c1S(=O)(=O)Oc1cccc2ccccc12	2	6	-2	4	23*
CC(=O)Nc1sc(N/N=C\c2ccc(O)cc2)nc1-c1cccs1	2	3	0	-7	23*
O=C(NCCSc1ccc(Br)cc1)c1ccc2nc[nH]c2c1	6	-5	2	10	5
C=C(CN(C)C)C(=O)c1ccc(C)cc1C	5	0	-5	-2	23*
CC(=O)C1=C(c2cccc([N+](=O)[O-])c2)N(C(C)=O)n2c(C)nnc2S1	-7	0	-2	-1	75*
Nc1cc2nsnc2cc1Br	19	36	5	2	40*
